Here are results for 1 compound from ChEMBL document CHEMBL4354843, “Structure-Based Design of a Potent and Selective Covalent Inhibitor for SRC Kinase That Targets a P-Loop Cysteine” (J Med Chem, 2020).

Assay [1] has as its target Mitogen-activated protein kinase kinase kinase 13 (Homo sapiens) (UniProt O43283). Description: Binding affinity to wild-type human full length LZK (M1 to W966 residues) expressed in mammalian expression system assessed as residual binding level at 1 uM by Kinomescan method relative to control. The procedure, abridged:
(§1)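 Active-site-directed competition binding panel (KinomeScan) covering 468 kinases. Test agent was screened at 1 μM. The read-out is the remaining kinase signal expressed relative to a DMSO control. Scores above 35%, taken as weak binding, were not reported.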

For assay [2], the system named is NCI-H1975. Description: Antiproliferative activity against human NCI-H1975 cells assessed as reduction in cell viability incubated for 72 hrs by cell-titer glo assay. The following applies: NCI-H1975, 72 h.
The target of assay [3] is Serine/threonine-protein kinase DCLK2 (Homo sapiens) (UniProt Q8N568). The assay is described as follows: Binding affinity to wild-type human partial length DCAMKL2 (K273 to V664 residues) expressed in bacterial expression system assessed as residual binding level at 1 uM by Kinomescan method relative to control.
Assay [4] deals with Serine/threonine-protein kinase Nek7 (Homo sapiens) (UniProt Q8TDX7). Description: Binding affinity to wild-type human full length NEK7 (M1 to S302 residues) expressed in bacterial expression system assessed as residual binding level at 1 uM by Kinomescan method relative to control. In outline:
as §1

Assay [5] deals with Transient receptor potential cation channel subfamily M member 6 (Homo sapiens) (UniProt Q9BX84). The assay is described as follows: Binding affinity to wild-type human partial length TRPM6 (Q1723 to I1998 residues) expressed in mammalian expression system assessed as residual binding level at 1 uM by Kinomescan method relative to control. In outline:
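Active site-directed competition binding panel (KinomeScan, 468 kinases). Test compound at 1 μM. Read-out is kinase binding remaining versus DMSO control, expressed as percent of control. Scores above 35% are treated as weak binding.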

For assay [6], the target named is Death-associated protein kinase 1 (Homo sapiens) (UniProt P53355). Description: Binding affinity to wild-type human partial length DAPK1 (M1 to F296 residues) expressed in bacterial expression system assessed as residual binding level at 1 uM by Kinomescan method relative to control.
Assay [7] addresses Cyclin-dependent kinase 3 (Homo sapiens) (UniProt Q00526). The assay is described as follows: Binding affinity to wild-type human full length CDK3 (M1 to H305 residues) expressed in bacterial expression system assessed as residual binding level at 1 uM by Kinomescan method relative to control. In outline: (§2)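 Active-site-directed KinomeScan competition binding panel covering 468 kinases, compound tested at 1 μM. Each readout is the kinase signal remaining with compound, expressed as a percentage of the DMSO control. […]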

Assay [8] has as its target Fibroblast growth factor receptor 2 (Homo sapiens) (UniProt P21802). Description: Binding affinity to wild-type human partial length FGFR2 (D457 to E769 residues) expressed in bacterial expression system assessed as residual binding level at 1 uM by Kinomescan method relative to control.
The target in assay [9] is Tyrosine-protein kinase HCK (Homo sapiens, UniProt P08631). The assay is described as follows: Binding affinity to wild-type human full length HCK (M22 to P526 residues) expressed in bacterial expression system assessed as residual binding level at 1 uM by Kinomescan method relative to control. The procedure, abridged: (§3)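 KinomeScan, an active site-directed competition binding panel of 468 kinases. The test compound was at 1 μM. The readout is remaining kinase binding as a percentage of the DMSO control. Scores above 35% were treated as weak binding and not listed.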

Assay [10] addresses Phosphatidylinositol 4,5-bisphosphate 3-kinase catalytic subunit beta isoform (Homo sapiens) (UniProt P42338). Description: Binding affinity to wild-type human partial length PIK3CB (P118 to S1070 residues) expressed in mammalian expression system assessed as residual binding level at 1 uM by Kinomescan method relative to control.
Assay [11] concerns the target Testis-specific serine/threonine-protein kinase 3 (Homo sapiens) (UniProt Q96PN8). The assay is described as follows: Binding affinity to wild-type human full length TSSK3 (M1 to T268 residues) expressed in mammalian expression system assessed as residual binding level at 1 uM by Kinomescan method relative to control. In outline:
as §3

Assay [12] has as its target Peripheral plasma membrane protein CASK (Homo sapiens) (UniProt O14936). Description: Binding affinity to wild-type human partial length CASK (M1 to H315 residues) expressed in mammalian expression system assessed as residual binding level at 1 uM by Kinomescan method relative to control.
The target in assay [13] is Death-associated protein kinase 3 (Homo sapiens) (UniProt O43293). The assay is described as follows: Binding affinity to wild-type human partial length DAPK3 (M1 to A277 residues) expressed in bacterial expression system assessed as residual binding level at 1 uM by Kinomescan method relative to control.
For assay [14], the target named is Serine/threonine-protein kinase haspin (Homo sapiens) (UniProt Q8TF76). Description: Binding affinity to wild-type human partial length HASPIN (I452 to K798 residues) expressed in mammalian expression system assessed as residual binding level at 1 uM by Kinomescan method relative to control.
For assay [15], the target named is Mitogen-activated protein kinase 3 (Homo sapiens) (UniProt P27361). Description: Binding affinity to wild-type human full length ERK1 (M1 to P379 residues) expressed in bacterial expression system assessed as residual binding level at 1 uM by Kinomescan method relative to control. The procedure, abridged: as §2
Chain of Mitogen-activated protein kinase 3 (Homo sapiens) (P27361 whole entry, the tested form may be a part): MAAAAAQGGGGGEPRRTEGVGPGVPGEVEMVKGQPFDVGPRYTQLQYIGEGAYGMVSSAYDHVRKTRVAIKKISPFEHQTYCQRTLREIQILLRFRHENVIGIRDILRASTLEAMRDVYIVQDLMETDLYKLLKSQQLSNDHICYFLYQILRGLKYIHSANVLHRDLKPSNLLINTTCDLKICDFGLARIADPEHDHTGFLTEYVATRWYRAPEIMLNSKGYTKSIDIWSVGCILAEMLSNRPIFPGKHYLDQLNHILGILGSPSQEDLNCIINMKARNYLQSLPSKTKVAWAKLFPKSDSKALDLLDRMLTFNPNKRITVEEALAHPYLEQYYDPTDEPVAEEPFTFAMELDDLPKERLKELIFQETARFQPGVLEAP
Assay [16] deals with Misshapen-like kinase 1 (Homo sapiens) (UniProt Q8N4C8). The assay is described as follows: Binding affinity to wild-type human partial length MINK (M1 to K312 residues) expressed in mammalian expression system assessed as residual binding level at 1 uM by Kinomescan method relative to control. The procedure, abridged: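 Active-site-directed competition binding panel of 468 kinases (KinomeScan), compound at 1 μM. The read-out is kinase remaining bound, given as a percentage of the DMSO control. […]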
Chain of Misshapen-like kinase 1 (Homo sapiens) (Q8N4C8 whole entry, looked up, the tested form may be a part): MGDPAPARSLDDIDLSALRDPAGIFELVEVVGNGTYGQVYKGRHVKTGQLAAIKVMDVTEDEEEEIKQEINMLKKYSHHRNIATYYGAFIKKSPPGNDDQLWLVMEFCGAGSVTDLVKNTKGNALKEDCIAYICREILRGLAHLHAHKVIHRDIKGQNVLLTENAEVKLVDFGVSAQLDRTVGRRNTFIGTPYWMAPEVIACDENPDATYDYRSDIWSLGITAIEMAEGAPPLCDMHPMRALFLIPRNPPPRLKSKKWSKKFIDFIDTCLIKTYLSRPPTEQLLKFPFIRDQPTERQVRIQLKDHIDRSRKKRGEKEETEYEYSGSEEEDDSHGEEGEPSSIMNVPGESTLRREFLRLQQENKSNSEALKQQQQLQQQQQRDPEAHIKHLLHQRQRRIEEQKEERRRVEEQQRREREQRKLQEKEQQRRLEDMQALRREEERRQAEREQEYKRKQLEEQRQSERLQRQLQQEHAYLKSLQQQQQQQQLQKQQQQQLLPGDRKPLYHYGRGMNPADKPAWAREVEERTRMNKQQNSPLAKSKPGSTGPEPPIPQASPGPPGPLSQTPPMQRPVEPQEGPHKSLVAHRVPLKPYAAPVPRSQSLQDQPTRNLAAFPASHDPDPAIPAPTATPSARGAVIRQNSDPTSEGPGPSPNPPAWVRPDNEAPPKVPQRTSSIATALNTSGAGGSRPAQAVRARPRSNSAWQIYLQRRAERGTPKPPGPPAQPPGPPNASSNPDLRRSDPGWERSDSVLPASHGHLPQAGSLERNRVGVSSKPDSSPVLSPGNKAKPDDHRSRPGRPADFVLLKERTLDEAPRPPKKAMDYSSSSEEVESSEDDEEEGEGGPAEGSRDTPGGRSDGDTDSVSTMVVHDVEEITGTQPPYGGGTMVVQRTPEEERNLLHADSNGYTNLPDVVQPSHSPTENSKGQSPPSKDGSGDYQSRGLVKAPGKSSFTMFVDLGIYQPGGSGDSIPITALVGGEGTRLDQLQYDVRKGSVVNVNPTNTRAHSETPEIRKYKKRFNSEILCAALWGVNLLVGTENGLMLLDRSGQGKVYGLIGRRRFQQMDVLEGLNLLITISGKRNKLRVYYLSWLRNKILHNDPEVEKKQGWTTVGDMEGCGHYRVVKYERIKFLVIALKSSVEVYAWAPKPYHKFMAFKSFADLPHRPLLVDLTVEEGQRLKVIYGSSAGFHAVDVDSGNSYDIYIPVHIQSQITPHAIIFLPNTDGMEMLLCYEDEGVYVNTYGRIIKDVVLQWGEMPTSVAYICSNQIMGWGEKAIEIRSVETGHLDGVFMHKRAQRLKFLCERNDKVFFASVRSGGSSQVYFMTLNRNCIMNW

Assay [17] has as its target Epidermal growth factor receptor (Homo sapiens) (UniProt P00533). The assay is described as follows: Binding affinity to wild-type human partial length EGFR (R669 to V1011 residues) expressed in bacterial expression system assessed as residual binding level at 1 uM by Kinomescan method relative to control.
In assay [18] the target is Cyclin-dependent kinase 9 (Homo sapiens) (UniProt P50750). Description: Binding affinity to wild-type human full length CDK9 (M1 to F372 residues) expressed in bacterial expression system assessed as residual binding level at 1 uM by Kinomescan method relative to control. The procedure, abridged: as §2
For assay [19], the target named is Rhodopsin kinase GRK7 (Homo sapiens) (UniProt Q8WTQ7). The assay is described as follows: Binding affinity to wild-type human full length GRK7 (M1 to L553 residues) expressed in mammalian expression system assessed as residual binding level at 1 uM by Kinomescan method relative to control. In outline:
as §2

The target in assay [20] is BMP-2-inducible protein kinase (Homo sapiens) (UniProt Q9NSY1). The assay is described as follows: Binding affinity to wild-type human partial length BIKE (S34 to N329 residues) expressed in bacterial expression system assessed as residual binding level at 1 uM by Kinomescan method relative to control. The procedure, abridged:
as §3

The target in assay [21] is Protein kinase C delta type (Homo sapiens) (UniProt Q05655). The assay is described as follows: Binding affinity to wild-type human partial length PRKCD (Q328 to D676 residues) expressed in bacterial expression system assessed as residual binding level at 1 uM by Kinomescan method relative to control.
Chain of Protein kinase C delta type (Homo sapiens) (Q05655 whole entry, looked up, the tested form may be a part): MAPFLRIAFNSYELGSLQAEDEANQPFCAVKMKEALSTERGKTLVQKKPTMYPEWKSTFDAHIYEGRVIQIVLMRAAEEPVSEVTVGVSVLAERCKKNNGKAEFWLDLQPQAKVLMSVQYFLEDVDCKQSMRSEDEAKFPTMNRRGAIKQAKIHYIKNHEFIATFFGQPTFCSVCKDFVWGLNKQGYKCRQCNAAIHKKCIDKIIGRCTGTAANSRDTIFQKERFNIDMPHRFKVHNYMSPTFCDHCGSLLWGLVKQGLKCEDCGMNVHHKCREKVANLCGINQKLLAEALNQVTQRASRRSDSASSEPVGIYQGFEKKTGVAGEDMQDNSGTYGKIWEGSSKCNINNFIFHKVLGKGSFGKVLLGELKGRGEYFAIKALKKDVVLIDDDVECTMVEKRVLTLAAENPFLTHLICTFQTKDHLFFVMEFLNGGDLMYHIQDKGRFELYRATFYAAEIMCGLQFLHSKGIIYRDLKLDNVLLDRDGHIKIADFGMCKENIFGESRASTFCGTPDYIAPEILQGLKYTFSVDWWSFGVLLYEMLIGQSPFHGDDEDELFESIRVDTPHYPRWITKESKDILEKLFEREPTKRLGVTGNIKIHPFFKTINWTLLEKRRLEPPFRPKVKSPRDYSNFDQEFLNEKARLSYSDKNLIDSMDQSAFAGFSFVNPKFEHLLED

Each structure is given as a SMILES string.

Chain of Phosphatidylinositol 4,5-bisphosphate 3-kinase catalytic subunit beta isoform (Homo sapiens) (P42338 whole entry, looked up, the tested form may be a part, canonical isoform): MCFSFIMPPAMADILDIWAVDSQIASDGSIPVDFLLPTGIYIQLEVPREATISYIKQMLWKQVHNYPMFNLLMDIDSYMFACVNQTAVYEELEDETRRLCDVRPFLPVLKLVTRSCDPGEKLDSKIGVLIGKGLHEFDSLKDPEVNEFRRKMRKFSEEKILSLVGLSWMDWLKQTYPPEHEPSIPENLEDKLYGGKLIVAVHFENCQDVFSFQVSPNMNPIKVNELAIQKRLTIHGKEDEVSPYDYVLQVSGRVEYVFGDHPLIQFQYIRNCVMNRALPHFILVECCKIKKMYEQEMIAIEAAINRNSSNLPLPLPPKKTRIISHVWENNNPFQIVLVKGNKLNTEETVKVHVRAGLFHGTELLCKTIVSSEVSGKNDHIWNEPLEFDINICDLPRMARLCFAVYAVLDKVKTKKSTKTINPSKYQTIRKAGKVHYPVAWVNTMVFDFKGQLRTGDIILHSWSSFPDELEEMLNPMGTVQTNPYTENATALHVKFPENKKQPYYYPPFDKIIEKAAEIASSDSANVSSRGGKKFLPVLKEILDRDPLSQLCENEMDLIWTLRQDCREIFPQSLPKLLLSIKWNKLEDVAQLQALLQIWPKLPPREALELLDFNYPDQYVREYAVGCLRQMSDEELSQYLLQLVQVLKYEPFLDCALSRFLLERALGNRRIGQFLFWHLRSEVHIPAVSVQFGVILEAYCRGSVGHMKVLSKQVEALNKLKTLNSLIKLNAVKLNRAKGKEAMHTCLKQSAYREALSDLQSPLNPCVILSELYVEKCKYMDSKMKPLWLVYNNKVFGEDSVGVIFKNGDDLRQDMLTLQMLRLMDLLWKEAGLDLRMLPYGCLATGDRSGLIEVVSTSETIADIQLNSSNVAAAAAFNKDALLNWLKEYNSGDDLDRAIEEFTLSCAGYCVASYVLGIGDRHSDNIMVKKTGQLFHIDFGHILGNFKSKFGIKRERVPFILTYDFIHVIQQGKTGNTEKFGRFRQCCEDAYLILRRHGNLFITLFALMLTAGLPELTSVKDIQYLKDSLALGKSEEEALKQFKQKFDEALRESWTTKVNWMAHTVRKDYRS
Chain of Cyclin-dependent kinase 3 (Homo sapiens) (Q00526 whole entry, looked up, the tested form may be a part): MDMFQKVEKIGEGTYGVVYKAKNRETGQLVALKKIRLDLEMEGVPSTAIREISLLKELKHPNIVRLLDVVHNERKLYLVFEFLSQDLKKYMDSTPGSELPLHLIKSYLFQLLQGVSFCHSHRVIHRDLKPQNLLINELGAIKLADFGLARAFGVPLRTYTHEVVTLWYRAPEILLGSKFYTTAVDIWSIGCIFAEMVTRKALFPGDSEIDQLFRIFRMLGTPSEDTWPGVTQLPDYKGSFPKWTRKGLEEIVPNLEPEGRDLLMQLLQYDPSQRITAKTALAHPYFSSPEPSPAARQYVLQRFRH
Chain of Epidermal growth factor receptor (Homo sapiens) (P00533 whole entry, the tested form may be a part): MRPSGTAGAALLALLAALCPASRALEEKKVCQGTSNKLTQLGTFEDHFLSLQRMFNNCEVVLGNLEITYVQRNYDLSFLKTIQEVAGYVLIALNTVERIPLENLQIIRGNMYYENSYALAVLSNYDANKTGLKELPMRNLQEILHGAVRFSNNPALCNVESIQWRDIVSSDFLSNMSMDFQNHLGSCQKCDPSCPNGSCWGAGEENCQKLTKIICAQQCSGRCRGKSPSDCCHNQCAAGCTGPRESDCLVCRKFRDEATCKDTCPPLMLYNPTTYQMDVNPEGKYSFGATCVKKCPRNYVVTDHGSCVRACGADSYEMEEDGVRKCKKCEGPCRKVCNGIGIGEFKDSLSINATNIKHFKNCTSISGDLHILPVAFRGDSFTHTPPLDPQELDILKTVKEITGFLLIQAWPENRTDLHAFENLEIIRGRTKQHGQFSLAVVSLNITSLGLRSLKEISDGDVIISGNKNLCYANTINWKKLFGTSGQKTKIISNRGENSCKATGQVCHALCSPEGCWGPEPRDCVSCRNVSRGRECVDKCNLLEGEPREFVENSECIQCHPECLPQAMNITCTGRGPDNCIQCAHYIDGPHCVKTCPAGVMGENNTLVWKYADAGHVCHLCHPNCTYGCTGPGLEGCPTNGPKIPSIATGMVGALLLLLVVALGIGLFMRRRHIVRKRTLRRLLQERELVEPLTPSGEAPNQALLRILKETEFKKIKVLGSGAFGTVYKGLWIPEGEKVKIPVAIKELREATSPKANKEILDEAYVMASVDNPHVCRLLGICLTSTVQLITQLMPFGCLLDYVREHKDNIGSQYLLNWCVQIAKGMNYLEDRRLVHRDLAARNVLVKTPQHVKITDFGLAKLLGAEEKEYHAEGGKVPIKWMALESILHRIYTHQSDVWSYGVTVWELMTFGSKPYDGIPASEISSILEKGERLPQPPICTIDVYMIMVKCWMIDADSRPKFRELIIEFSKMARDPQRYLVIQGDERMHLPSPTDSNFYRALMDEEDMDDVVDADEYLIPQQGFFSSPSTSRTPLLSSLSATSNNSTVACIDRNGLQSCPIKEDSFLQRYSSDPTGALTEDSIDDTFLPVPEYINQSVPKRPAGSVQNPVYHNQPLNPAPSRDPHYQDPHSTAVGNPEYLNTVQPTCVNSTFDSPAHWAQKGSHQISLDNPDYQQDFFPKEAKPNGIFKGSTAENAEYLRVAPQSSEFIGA

A word on the IC50: it is the midpoint of a concentration-inhibition curve. Regarding `C=CC(=O)Nc1ccccc1Nc1nc(Nc2ccc(N3CCN(C)CC3)cc2)ncc1C(=O)Nc1c(C)cccc1Cl`, the Activity in [1] is 91%; in assay [3] it was 100%; in assay [4] it was 100%; in [5], 81%; in assay [6], 100%; in [7], 100%. The Activity stood at 95% in assay [8]; 0.8% in [9]; 100% in assay [10]; 90% in [11]; 73% in [12]; 100% in [13]. Further, the Activity was 100% in [14]; 100% in assay [15]; 81% in [16]; 80% in [17]; 100% in [18]; 100% in [19]. The values for the Activity in assay [20] and in assay [21] were 94% and 100%, respectively. Besides, the IC50 in [2] came to 0.3 µM.
